Reference: ChEMBL document CHEMBL4049460, “Trisubstituted Imidazoles with a Rigidized Hinge Binding Motif Act As Single Digit nM Inhibitors of Clinically Relevant EGFR L858R/T790M and L858R/T790M/C797S Mutants: An Example of Target Hopping” (J Med Chem, 2017)
Converted amounts (≈) assume the structure as drawn.

Tests used:
[1] = target: Epidermal growth factor receptor (Homo sapiens, UniProt P00533, C797S/L858R/T790M); assay: (§1) Inhibition of recombinant human N-terminally GST-tagged EGFR L858R/T790M/C797S triple mutant expressed in baculovirus in Sf9 insect cells preincubated for 20 mins followed by addition of [33P]-ATP measured after 2 hrs by filter-binding method
[2] = Solubility of the compound at pH 7.5 by UV-HPLC analysis; assay type: physicochemical; conditions: buffer
Method in brief: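 Solubility measured in the kinase assay buffer (pH 7.5); concentration determined by HPLC with UV detection.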

[3] = target: T1, Epidermal growth factor receptor (Homo sapiens, UniProt P00533, L858R); assay: Inhibition of recombinant human GST-tagged EGFR L858R mutant cytoplasmic domain expressed in baculovirus expression system preincubated for 20 mins followed by addition of [33P]-ATP measured after 2 hrs by filter-binding method
[4] = target: T2, Epidermal growth factor receptor (Homo sapiens, UniProt P00533, L858R/T790M); assay: (§2) Inhibition of recombinant human GST-tagged EGFR L858R/T790M double mutant cytoplasmic domain expressed in baculovirus expression system preincubated for 20 mins followed by addition of [33P]-ATP measured after 2 hrs by filter-binding method
[5] = target: T3, Epidermal growth factor receptor (Homo sapiens, UniProt P00533); assay: Inhibition of recombinant human GST-tagged wild type EGFR ( 668 to 1210 residues) cytoplasmic domain expressed in baculovirus expression system preincubated for 20 mins followed by addition of [33P]-ATP measured after 2 hrs by filter-binding method
[6] = target: Mitogen-activated protein kinase 14 (Homo sapiens, UniProt Q16539); assay: Inhibition of p38alpha MAPK (unknown origin) assessed as decrease in ATF2 phosphorylation at Thr69/71 at 1 uM after 1 hr by ELISA
[7] = target: T1, Epidermal growth factor receptor; assay: Inhibition of EGFR L858R mutant (unknown origin)
[8] = target: T2, Epidermal growth factor receptor; assay: Inhibition of EGFR L858R/T790M double mutant (unknown origin)
[9] = target: T3, Epidermal growth factor receptor; assay: Inhibition of wild-type EGFR (unknown origin)
[10] = target: Epidermal growth factor receptor (Homo sapiens, UniProt P00533, T790M/C797S/L858R); assay: as §1
[11] = target: Epidermal growth factor receptor (Homo sapiens, UniProt P00533, T790M/L858R); assay: as §2
[12] = tested on: Epidermal growth factor receptor (Homo sapiens), P00533 [L858R,T790M,C797S]; assay: Potency index, ratio of osimertinib IC50 to compound IC50 for recombinant human N-terminally GST-tagged EGFR L858R/T790M/C797S triple mutant expressed in baculovirus in Sf9 insect cells
[13] = species: Homo sapiens; assay: Selectivity ratio of IC50 for EGFR L858R/T790M double mutant (unknown origin) to IC50 for wild-type EGFR (unknown origin)

Mitogen-activated protein kinase 14, sequence (Q16539 whole entry): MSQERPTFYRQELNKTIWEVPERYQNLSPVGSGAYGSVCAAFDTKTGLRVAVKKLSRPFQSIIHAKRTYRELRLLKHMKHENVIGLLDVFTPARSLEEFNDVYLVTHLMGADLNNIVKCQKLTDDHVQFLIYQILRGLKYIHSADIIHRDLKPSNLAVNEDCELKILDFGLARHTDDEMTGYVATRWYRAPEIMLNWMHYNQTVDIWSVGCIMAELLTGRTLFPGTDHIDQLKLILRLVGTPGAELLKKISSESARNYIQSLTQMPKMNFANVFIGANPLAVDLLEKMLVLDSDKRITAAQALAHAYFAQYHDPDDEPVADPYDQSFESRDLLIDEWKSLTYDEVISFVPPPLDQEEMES

Row | SMILES | IC50 ([3]; read-out: IC50) | IC50 [4] | IC50 ([5]; read-out: IC50) | further results
1 | OCCCCc1nc(-c2ccc(F)cc2)c(-c2ccnc3[nH]c(-c4ccccc4)cc23)[nH]1 | < 0.0003 µM | 0.00839 µM | < 0.0003 µM | IC50 [1]: 0.0084 µM; solubility [2]: Insoluble; IC50 [6]: 0.002 µM
2 | C=CC(=O)Nc1cccc(-c2c[nH]c3nccc(Cl)c23)c1 | 0.459 µM | 0.0679 µM | 0.525 µM | 
3 | Oc1cccc(-c2nc(-c3ccc(F)cc3)c(-c3ccnc4[nH]c(-c5ccccc5)cc34)[nH]2)c1 | 0.0236 µM | 0.706 µM | 0.0304 µM | IC50 [1]: 0.782 µM; IC50 [6]: 0.007 µM
4 | OCCCc1nc(-c2ccc(F)cc2)c(-c2ccnc3[nH]c(-c4ccccc4)cc23)[nH]1 |  |  |  | IC50 [1]: 0.0211 µM; IC50 [7]: < 0.0005 µM; IC50 [6]: 0.002 µM; IC50 [8]: 0.00647 µM; IC50 [9]: < 0.0005 µM
5 | Oc1ccc(-c2nc(-c3ccco3)c(-c3ccnc4[nH]c(-c5ccccc5)cc34)[nH]2)cc1 | 1.3 µM | 3.31 µM | 1.79 µM | IC50 [6]: 0.288 µM
6 | C=CC(=O)Nc1cccc(-c2c[nH]c3nccc(-c4[nH]c(CCCO)nc4C4CC4)c23)c1 | 0.258 µM |  | 0.673 µM | IC50 [10]: Not Active; IC50 [11]: Not Active
7 | C=CC(=O)NCc1cccc(-c2nc(C3CC3)c(-c3ccnc4[nH]c(-c5ccccc5)cc34)[nH]2)c1 | 3.92 µM | 11.3 µM | 4.05 µM | 
8 | CCC(=O)Nc1cccc(-c2cc3c(-c4[nH]c(-c5ccccc5)nc4-c4ccc(F)cc4)ccnc3[nH]2)c1 | 0.0187 µM | 0.987 µM | 0.0272 µM | 
9 | Fc1ccc(-c2nc(-c3ccccc3)[nH]c2-c2ccnc3[nH]ccc23)cc1 | 0.631 µM |  | 0.712 µM | IC50 [10]: Not Active; IC50 [11]: Not Active
10 | CCC(=O)Nc1cccc(-c2c[nH]c3nccc(-c4[nH]c(CCCO)nc4C4CC4)c23)c1 |  |  |  | IC50 [10]: Not Active; IC50 [3]: Not Active; IC50 [11]: Not Active; IC50 [5]: Not Active
11 | C=CC(=O)NCc1cccc(-c2nc(-c3ccc(F)cc3)c(-c3ccnc4[nH]c(-c5ccccc5)cc34)[nH]2)c1 | 0.013 µM | 0.263 µM | 0.0176 µM | 
12 | Fc1ccc(-c2[nH]c(-c3ccccc3)nc2-c2ccnc3[nH]c(-c4ccccc4)cc23)cc1 | 0.102 µM | 1.45 µM | 0.215 µM | IC50 [1]: 1.43 µM
13 | CCC(=O)Nc1cccc(-c2c[nH]c3nccc(-c4[nH]c(-c5ccccc5)nc4-c4ccc(F)cc4)c23)c1 |  |  |  | IC50 [10]: Not Active; IC50 [3]: Not Active; IC50 [11]: Not Active; IC50 [5]: Not Active
14 | Oc1ccc(-c2nc(-c3ccnc4[nH]c(-c5ccccc5)cc34)c(-c3ccc(F)cc3)[nH]2)cc1 | 0.0241 µM | 0.916 µM | 0.0492 µM | 
15 | C=CC(=O)Nc1cccc(-c2cc3c(-c4[nH]c(-c5ccccc5)nc4-c4ccc(F)cc4)ccnc3[nH]2)c1 | 0.0321 µM | 0.908 µM | 0.0432 µM | 
16 | Oc1ccc(-c2nc(-c3ccccc3)c(-c3ccnc4[nH]c(-c5ccccc5)cc34)[nH]2)cc1 | 0.0112 µM | 0.658 µM | 0.0136 µM | IC50 [6]: 0.001 µM
17 | C=CC(=O)Nc1cccc(-c2c[nH]c3nccc(-c4[nH]c(-c5ccccc5)nc4-c4ccc(F)cc4)c23)c1 | 0.0078 µM | 0.112 µM | 0.0105 µM | IC50 [10]: Not Active
18 | CCC(=O)Nc1cccc(-c2c[nH]c3nccc(-c4[nH]c(CCCO)nc4-c4ccc(F)cc4)c23)c1 | 0.279 µM | 5.9 µM | 0.673 µM | 
19 | C=CC(=O)NCc1cccc(-c2cc3c(-c4[nH]c(-c5ccccc5)nc4-c4ccc(F)cc4)ccnc3[nH]2)c1 | 0.0342 µM | 0.683 µM | 0.0332 µM | 
20 | OCCc1nc(-c2ccc(F)cc2)c(-c2ccnc3[nH]c(-c4ccccc4)cc23)[nH]1 | < 0.0003 µM | 0.0125 µM | < 0.0003 µM | IC50 [1]: 0.00764 µM; solubility ([2]; read-out: solubility): 7 µg/mL (≈ 17.6 µM); IC50 [6]: 0.004 µM; Ratio IC50 [12]: 35
21 | C=CC(=O)Nc1cccc(-c2c[nH]c3nccc(-c4[nH]c(CCCO)nc4C(F)(F)F)c23)c1 | 0.297 µM | 1.88 µM | 0.68 µM | IC50 [10]: Not Active
22 | OCCCc1nc(-c2ccc(F)cc2)c(-c2ccnc3[nH]ccc23)[nH]1 | 0.0244 µM | 0.893 µM | 0.044 µM | IC50 [1]: 0.943 µM; Ratio IC50 [13]: > 130; IC50 [6]: 0.012 µM
23 | C=CC(=O)NCc1cccc(-c2cc3cccnc3[nH]2)c1 |  |  |  | IC50 [10]: Not Active; IC50 [3]: Not Active; IC50 [11]: Not Active; IC50 [5]: Not Active
24 | Nc1cccc(-c2cc3c(-c4[nH]c(-c5ccccc5)nc4-c4ccc(F)cc4)ccnc3[nH]2)c1 | 0.0154 µM | 0.651 µM | 0.0241 µM | 
25 | NCc1cccc(-c2nc(-c3ccc(F)cc3)c(-c3ccnc4[nH]c(-c5ccccc5)cc34)[nH]2)c1 |  |  |  | IC50 [1]: 0.336 µM; IC50 [7]: < 0.0005 µM; IC50 [8]: 0.16 µM; IC50 [9]: < 0.0005 µM
